PDI inh: inhibitors of human PDI, primary screen, biochemical, turbidity, single point, plate reader; Protein disulfide-isomerase (Homo sapiens), P07237; PDI insulin aggregation turbidity, A650, 90 min; inhibition, % at 10 µM; 350,000 compounds, 0.052% hits;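 active means mean inhibition across replicates of 30% or more, whatever share of single replicates reach that level; inconclusive means mean inhibition below 30% while every single replicate reaches 30%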
FN deposit inh: inhibitors of fibronectin matrix deposition, primary screen, AH1F cells, Alexa488-fibronectin fluorescence, plate reader. inhibition, % at 12.6 µM. AID 743247, 2014. AH1F fibroblasts, overnight. 350,000 compounds, 0.086% hits;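 active means mean inhibition across replicates of 30% or more, regardless of how many single replicates reach that level; inconclusive means mean under 30% yet at least half of replicates reach 30%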;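 further: positive control wells lacked labelled fibronectin entirely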
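Material: AH1F fibroblast monolayer depositing Alexa488-labelled fibronectin into matrix | Input: 10000 AH1F cells/well | Medium: DMEM plus 2% serum, read in PBS | Reagent: Alexa488-fibronectin, 24 nM final in well | Compound dosing: One dose per compound, pinned | Schedule: 1 h adhesion, overnight exposure | Measured by: Fluorescence at 485 nm excitation, 525 nm emission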
FGF22 binding: binders of human FGF22 protein, primary screen, FGF22 synaptogenesis inhibitor project, biophysical, thermal shift, single point; AID 651658, 2012; Fibroblast growth factor 22 (Homo sapiens), Q9HCT0; activity (Tm shift, normalised), % at 9.99 µM; recombinant FGF22 thermal shift, SYPRO orange fluorescence; percent of sucrose octasulfate shift, DMSO zero; 340,000 compounds, 1.5% hits;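 active means mean Tm shift, scaled 0 neutral to 100 positive control, at about 1.3% or above, every replicate too, limit read from the data; inconclusive means no clear call, values can overlap the other calls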
ERp5 inh: inhibitors of ERp5-driven insulin aggregation, primary screen, biochemical, turbidity, absorbance 650 nm, single point; 350,000 compounds, 0.05% hits; 90 min; inhibition, % at 9.99 µM;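 active means mean replicate inhibition above about 25%, with every replicate also reaching it, limit read from the data, passing the limit was not always enough; inconclusive means only one of those two criteria met; inactive means neither criterion met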
AF4-AF9 inh: inhibitors of AF4 peptide binding to AF9, primary screen, biochemical, AlphaScreen, biotin-AF4 peptide, FLAG-AF9, single point; inhibition, % at 10 µM; AID 651704, 2012; 350,000 compounds, 0.47% hits; Protein AF-9 (Homo sapiens), P42568;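 active means every replicate reaching a set inhibition limit, whatever the replicate mean, cut at about 25% in these data; inconclusive means mean inhibition reaches that limit but some replicates miss it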;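 further: 0% = plate neutral control median and 100% = total signal loss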
Target sequence (P42568 whole entry, looked up): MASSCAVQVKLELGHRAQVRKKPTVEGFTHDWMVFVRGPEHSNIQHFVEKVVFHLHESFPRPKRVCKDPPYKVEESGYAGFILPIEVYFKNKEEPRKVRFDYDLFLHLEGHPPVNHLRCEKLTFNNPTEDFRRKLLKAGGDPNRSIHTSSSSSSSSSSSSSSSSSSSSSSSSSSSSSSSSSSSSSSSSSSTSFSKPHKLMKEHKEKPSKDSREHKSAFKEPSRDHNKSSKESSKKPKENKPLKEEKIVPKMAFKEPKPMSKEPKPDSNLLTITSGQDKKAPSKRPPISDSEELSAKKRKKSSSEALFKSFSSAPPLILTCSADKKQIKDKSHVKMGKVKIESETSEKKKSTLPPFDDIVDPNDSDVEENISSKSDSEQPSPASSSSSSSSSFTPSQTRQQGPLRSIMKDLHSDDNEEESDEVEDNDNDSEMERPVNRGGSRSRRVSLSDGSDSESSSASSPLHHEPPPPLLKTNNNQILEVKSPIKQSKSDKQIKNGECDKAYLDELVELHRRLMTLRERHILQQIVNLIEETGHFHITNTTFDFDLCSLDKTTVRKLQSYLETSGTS
ARNT TACC3 PPI: disruptors of ARNT/TACC3 protein interaction, primary screen, biochemical, AlphaScreen, single concentration; Transforming acidic coiled-coil-containing protein 3 (Homo sapiens), Q9Y6A5; AlphaScreen His-ARNT PAS-B/GST-TACC3 binding, luminescence; TACC3 fragment carries E629A point mutation; inhibition, % at 9.99 µM; 390,000 compounds, 0.66% hits; AID 623870, 2012;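 active means mean inhibition of replicates at least 50% and at least half of replicates each reaching 50%; inconclusive means half or more replicates reach 50% but mean below 50%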;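 further: 0% = complete ARNT plus TACC3 wells and 100% = ARNT alone without TACC3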
* = called active by the depositor; ? = inconclusive; · = not tested or not shown. Compounds with a hit are over-represented: about 2.1% of the library has one in this group of screens.

SMILES	PDI inh	FN deposit inh	FGF22 binding	ERp5 inh	AF4-AF9 inh	ARNT TACC3 PPI
C(=N\N1CCN(c2ccccn2)CC1)/c1cccc2ccccc12	0.3	2.4	0.1	-1.9	27.0*	16.8
C/C=C/c1ccc2c(c1)O[C@@H](CN(C)C(=O)NC(C)C)[C@@H](C)CN([C@@H](C)CO)S2(=O)=O	·	-10.1	0.0	7.5	0.9	-5.4
C[C@H]1CN([C@@H](C)CO)C(=O)Cc2cc(NS(=O)(=O)c3ccccc3)ccc2O[C@H]1CN(C)S(=O)(=O)c1cn(C)cn1	·	·	-0.1	1.3	-1.5	6.7
O=C(Nc1nc(-c2ccncc2)cs1)c1ccc(S(=O)(=O)N2CCOCC2)cc1	-6.9	3.6	·	·	·	3.2
Cc1cc(C)c2sc(N(CCCN(C)C)C(=O)c3ccc(S(=O)(=O)N4CCc5ccccc5C4)cc3)nc2c1	2.1	·	·	·	·	3.9
CCOC(=O)N1CCN(S(=O)(=O)c2ccc(C(=O)N(CCCN(C)C)c3nc4c(C)c(C)ccc4s3)cc2)CC1	5.4	-8.1	-0.2	12.0	26.0*	19.8
Cc1cccc(NC(=O)C(C)Sc2nc3ccccc3c(=O)n2CCCN2CCOCC2)c1 (centres undefined)	-54.9	10.5	0.0	-1.5	4.2	·
O=C(Nc1ccc(Cl)cn1)c1cccc2ccccc12	1.0	8.0	-0.3	2.0	-2.9	-1.1
O=C(N[C@H]1CC[C@H](CCn2cc(-c3ccccn3)nn2)O[C@H]1CO)c1ccc(F)cc1	·	·	-0.6	2.6	-0.7	·
COc1ccc2c(c1OC)C(=O)N(c1ccccc1)C2=O	3.2	-1.6	0.1	-2.1	0.3	·
C[C@@H]1CN([C@H](C)CO)C(=O)c2cc(C#CCc3ccccc3)cnc2O[C@H]1CN(C)Cc1cccnc1	·	2.6	0.0	-3.5	3.9	-5.3
O=C(c1cnccn1)N1CC(=O)N2[C@H](CO)[C@@H](c3ccc(C#CC4CCCC4)cc3)[C@@H]2C1	·	0.9	·	-6.2	4.1	·
CN(Cc1c(C(=O)N2CCc3ccccc3C2)nc2ccc(Cl)cn12)C(C1CC1)C1CC1	-1.4	-2.7	43.0*	3.9	4.0	0.5
CC(C)S(=O)(=O)c1nsc2nc(=O)c(/C=C3\C=Nc4ccccc43)c(N)n12	1.3	-12.0	0.0	0.1	1.6	5.4
C[C@@H]1CCCCO[C@H](CN(C)C(=O)CCCN(C)C)[C@@H](C)CN([C@H](C)CO)C(=O)c2cc(NC(=O)CCC(F)(F)F)ccc2O1	·	·	1.5*	-7.1	-4.0	-4.2
Cc1ccc(S(=O)(=O)C2(C(=O)N3CCN(c4cc(C)ccc4C)CC3)CC2)cc1	21.0	-6.1	0.1	2.7	37.8*	5.8
COc1cc(/C=C(\CC(=O)O)c2nc3ccccc3s2)cc(OC)c1O	-1.3	-8.7	43.1*	5.7	6.5	-5.5
CN(C)CCCNC(=O)C[C@@H]1CC[C@@H](NC(=O)Cc2cccnc2)[C@H](CO)O1	·	-9.6	-0.1	-2.5	-3.1	3.8
CNC[C@H]1Oc2ccc(NC(=O)CCC(F)(F)F)cc2CC(=O)N([C@@H](C)CO)C[C@H]1C	·	-2.9	-0.3	3.6	-4.8	18.7
COc1ccc(C=CC(=O)c2ccc([N+](=O)[O-])cc2)cc1	5.6	17.6	0.2	-2.1	-0.4	-7.1
CCCCn1c(N)c(N(CCOC)C(=O)COC(=O)c2cc(CCC)c(C)s2)c(=O)[nH]c1=O	5.4	0.9	-0.2	0.9	40.5*	-5.1
C/C=C/c1ccc2c(c1)O[C@@H](CN(C)Cc1ccncc1)[C@@H](C)CN([C@H](C)CO)S2(=O)=O	·	-5.9	0.3	8.8	-4.5	-4.6
C[C@H]1CN([C@@H](C)CO)C(=O)c2cccc(NS(=O)(=O)c3ccccc3)c2O[C@@H]1CN(C)Cc1ccncc1	·	·	0.1	-5.0	0.0	-16.6
O=C(Cc1ccc(NC(=O)C2CCCN(C(=O)C3CC3)C2)cc1)Nc1cccc(C(=O)N2CCCCC2)c1 (centres undefined)	-2.6	6.3	-0.6	32.1*	-2.3	0.1
Cn1c(Cn2c(=O)sc3ccccc32)nnc1SCC(=O)Nc1ccc2c(c1)OCO2	·	5.8	43.9*	-0.2	-3.0	·
SMILES	PDI inh	FN deposit inh	FGF22 binding	ERp5 inh	AF4-AF9 inh	ARNT TACC3 PPI
O=C(O)c1ccccc1-c1ccccc1C(=O)Nc1ccc2c(c1)[nH]c(=O)c1ccccc12	0.6	3.7	-0.1	-0.8	-5.0	47.0*
CCCNC(=O)C[C@@H]1CC[C@@H]2[C@H](COc3ccc(NC(=O)c4cscn4)cc3C(=O)N2C)O1	·	-7.1	·	·	-2.6	·
O=C1NC[C@H](Cc2ccccc2)N(C[C@H]2CCCN2C[C@H](Cc2ccccc2)N2C[C@H](Cc3ccc(O)cc3)N(CCc3ccccc3)C(=O)C2=O)C1=O	42.0*	8.6	-0.2	-3.6	-1.1	-5.2
CCc1ccc2c(c1)CCCN2C(=O)c1ccccc1C(=O)O	2.7	-5.6	·	·	·	49.0*
Cc1sc(NC(=O)CS(=O)(=O)c2ccccc2)c(C(N)=O)c1C	-1.9	-3.4	8.3*	0.5	-2.0	·
Cc1ccc(C(C)C)c(OCC(=O)N/N=C/C2CCCCC2)c1	3.3	-2.4	43.1*	5.2	-1.8	6.7
OC(CNCc1ccccn1)c1ccccc1 (centres undefined)	2.7	2.6	0.1	-7.6	0.9	48.4*
COc1ccccc1Nc1nc(N)nc(CN2CCCCCC2)n1	0.5	·	·	·	·	88.6*
COc1ccc(NC(=O)N2CCC3(CC2)CN(CC2CC2)[C@H](CO)c2c3c3ccc(OC)cc3n2C)cc1	·	·	-0.2	·	-0.5	·
Oc1ccccc1/C=N/N1CCN(c2ccccn2)CC1	-1.2	-5.0	0.3	-7.7	2.7	5.3
C/C(=N\NC(=O)c1ccccc1Cl)c1ccccn1	0.3	4.4	-0.1	0.9	-4.2	67.0*
CCOC(=O)C1CCCN(Cc2nc(N)nc(Nc3ccc(Cl)cc3)n2)C1 (centres undefined)	5.2	·	·	·	·	35.0
COc1ccccc1N=Nc1ccc(O)c2ncccc12	-10.6	10.6	-0.6	5.8	72.4*	66.5*
Cc1noc(C)c1S(=O)(=O)Nc1ccc2c(c1)C(=O)N([C@H](C)CO)C[C@H](C)[C@H](CN(C)S(=O)(=O)c1cccs1)O2	·	·	0.0	1.1	-1.6	-2.6
CC(=O)OCC(=O)Nc1ccc(Br)c(C)c1	-0.4	3.3	43.2*	-0.4	-1.7	·
CCCNC(=O)Nc1ccc2c(c1)OC[C@@H](C)N(C(=O)C1CCOCC1)C[C@H](C)[C@H](OC)CN(C)C2=O	·	0.7	0.0	·	-0.2	·

Assay outcomes: PubChem, Broad Institute
